Test results as given in ChEMBL document CHEMBL4118103, “Synthesis and Bioactivity Investigation of the Individual Components of Cyclic Lipopeptide Antibiotics” (J Med Chem, 2018).
≈ marks a conversion by molar mass, not a printed value. Bridge positions count the residues as written; N and C are the ends. Square brackets hold non-standard residues; d marks the D form. Peptide text beside a SMILES is read from it. * marks the point of attachment. Heptanoyl(6-Me) = CC(C)CCCCC(=O)*; Octanoyl(7-Me) = CC(C)CCCCCC(=O)*; Nonanoyl = CCCCCCCCC(=O)*; Heptanoyl = CCCCCCC(=O)*; Dab = NCC[C@H](N)C(=O)O; Nva = CCC[C@H](N)C(=O)O

Tests used:
[1] = test system: Klebsiella pneumoniae; assay: Antibacterial activity against extended-spectrum beta-lactamase producing Klebsiella pneumoniae 700603 after 18 hrs by agar dilution method; format: functional; details: Klebsiella pneumoniae, 700603, 18 h
How it was run: (§1)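 Serial two-fold agar dilution per CLSI; bacteria cultured in Mueller-Hinton broth, inoculum about 10^4 cfu/spot; final concentrations 0.03-128 µg/mL; plates incubated 35 °C for 18 h. MIC = lowest concentration preventing visible growth; representative of at least two independent experiments, a third run when the two disagreed.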

[2] = test system: Escherichia coli; assay: Antibacterial activity against extended-spectrum beta-lactamase producing Escherichia coli isolate 14-11 after 18 hrs by agar dilution method; format: functional; details: isolate 14-11, 18 h; how it was run: as §1
[3] = test system: Acinetobacter baumannii; assay: Antibacterial activity against Acinetobacter baumannii ATCC 19606 after 18 hrs by agar dilution method; format: functional; details: ATCC 19606 = CIP 70.34 = JCM 6841, 18 h; how it was run: as §1
[4] = test system: Klebsiella pneumoniae; assay: Antibacterial activity against NDM-1 producing Klebsiella pneumoniae ATCC BAA-2146 after 18 hrs by agar dilution method; format: functional; details: ATCC BAA-2146, 18 h; how it was run: as §1
[5] = test system: Pseudomonas aeruginosa; assay: Antibacterial activity against Pseudomonas aeruginosa ATCC 27853 after 18 hrs by agar dilution method; format: functional; details: ATCC 27853, 18 h; how it was run: as §1
[6] = test system: Escherichia coli; assay: Antibacterial activity against Escherichia coli ATCC 25922 after 18 hrs by agar dilution method; format: functional; details: ATCC 25922, 18 h; how it was run: as §1
[7] = Acute toxicity in iv dosed ICR mouse assessed as survival measured daily for 7 days; format: organism-based; details: in vivo
How it was run: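 ICR mice, 18 to 22 g, 4 weeks old, 10 per group (5 male, 5 female). Four to five intravenous dose groups per compound. Survival recorded daily for 7 days. LD50 (dose per kg body weight lethal to 50%) calculated by the Bliss method. LD50 values compared by one-way ANOVA.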

[8] = Cytotoxicity against African green monkey Vero cells after 72 hrs by MTT assay; format: cell-based; details: chlorocebus sabaeus, Vero cells
How it was run: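 Vero cells seeded at 2x10^3 cells/well, incubated 24 h at 37 °C, 5% CO2, then exposed to compound 72 h; MTT added for 2 h, medium removed, formazan dissolved in DMSO, absorbance read at 570 nm. Viability relative to untreated cells (100%); CC50 as mean ± SD of three independent experiments, each in triplicate.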

[9] = test system: Mus musculus; assay: Nephrotoxicity in ICR mouse assessed as pale tubular casts at 2.5 mg/kg, iv bid for 7 days measured after 2 hrs post last dose by hematoxylin and eosin staining based assay; format: toxicity, organism-based; details: in vivo
How it was run: (§2)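 ICR mice, 18-22 g, 4 weeks old, n=8 per group (4 male, 4 female); component in saline (0.25 mg/mL, kept at 4 °C) given iv at 2.5 mg/kg twice daily, 8 h apart, for 7 days. Kidneys taken 2 h after last dose, formalin-fixed, paraffin-embedded, sectioned, H&E stained and examined by light microscopy; saline controls included.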

[10] = test system: Mus musculus; assay: Nephrotoxicity in ICR mouse assessed as tubular dilation at 2.5 mg/kg, iv bid for 7 days measured after 2 hrs post last dose by hematoxylin and eosin staining based assay; format: toxicity, organism-based; details: in vivo; how it was run: as §2
[11] = test system: Mus musculus; assay: Nephrotoxicity in ICR mouse assessed as induction of prominent nuclei at 2.5 mg/kg, iv bid for 7 days measured after 2 hrs post last dose by hematoxylin and eosin staining based assay; format: toxicity, organism-based; details: in vivo; how it was run: as §2

Structure (SMILES)	MIC [1] [µg/mL]	MIC [2] [µg/mL]	MIC [3] [µg/mL]	MIC [4] [µg/mL]	MIC [5] [µg/mL]	MIC [6] [µg/mL]	LD50 at 168 h [7] [mg/kg]	CC50 at 72 h [8] [µg/mL]	Activity [9]	Activity [10]	Activity [11]
CC(C)CCCCC(=O)N[C@@H](CCN)C(=O)N[C@H](C(=O)N[C@@H](CCN)C(=O)N[C@H]1CCNC(=O)[C@H]([C@@H](C)O)NC(=O)[C@H](CCN)NC(=O)[C@H](CCN)NC(=O)[C@H](C(C)C)NC(=O)[C@@H](CC(C)C)NC(=O)[C@H](CCN)NC1=O)[C@@H](C)O ({Heptanoyl(6-Me)}-[Dab]T[Dab][Dab][Dab][dL]V[Dab][Dab]T; lactam 4-C)	0.5 (≈ 0.438 µM)	0.25 (≈ 0.219 µM)	1 (≈ 0.876 µM)	0.5 (≈ 0.438 µM)	2 (≈ 1.75 µM)	0.5 (≈ 0.438 µM)	13.2	225 (≈ 197 µM)			
CCC[C@@H]1NC(=O)[C@@H](CC(C)C)NC(=O)[C@H](CCN)NC(=O)[C@@H](NC(=O)[C@H](CCN)NC(=O)[C@@H](NC(=O)[C@H](CCN)NC(=O)CCCCC(C)C)[C@@H](C)O)CCNC(=O)[C@H]([C@@H](C)O)NC(=O)[C@H](CCN)NC(=O)[C@H](CCN)NC1=O ({Heptanoyl(6-Me)}-[Dab]T[Dab][Dab][Dab][dL][Nva][Dab][Dab]T; lactam 4-C)	0.5 (≈ 0.438 µM)	0.25 (≈ 0.219 µM)	0.5 (≈ 0.438 µM)	0.5 (≈ 0.438 µM)	1 (≈ 0.876 µM)	0.5 (≈ 0.438 µM)	12.4	168 (≈ 147 µM)			
CC(C)CCCCC(=O)N[C@@H](CCN)C(=O)N[C@H](C(=O)N[C@H](CO)C(=O)N[C@H]1CCNC(=O)[C@H]([C@@H](C)O)NC(=O)[C@H](CCN)NC(=O)[C@H](CCN)NC(=O)[C@H]([C@@H](C)O)NC(=O)[C@@H](Cc2ccccc2)NC(=O)[C@H](CCN)NC1=O)[C@@H](C)O ({Heptanoyl(6-Me)}-[Dab]T[dS][Dab][Dab][dF]T[Dab][Dab]T; lactam 4-C)	0.5 (≈ 0.429 µM)	0.25 (≈ 0.215 µM)	0.25 (≈ 0.215 µM)	0.5 (≈ 0.429 µM)	2 (≈ 1.72 µM)	0.25 (≈ 0.215 µM)	17	> 500	Non-Toxic	Non-Toxic	Non-Toxic
CC(C)CCCCC(=O)N[C@@H](CCN)C(=O)N[C@H](C(=O)N[C@H](CO)C(=O)N[C@H]1CCNC(=O)[C@H]([C@@H](C)O)NC(=O)[C@H](CCN)NC(=O)[C@H](CCN)NC(=O)[C@H]([C@@H](C)O)NC(=O)[C@@H](CC(C)C)NC(=O)[C@H](CCN)NC1=O)[C@@H](C)O ({Heptanoyl(6-Me)}-[Dab]T[dS][Dab][Dab][dL]T[Dab][Dab]T; lactam 4-C)	0.5 (≈ 0.442 µM)	0.12 (≈ 0.106 µM)	0.12 (≈ 0.106 µM)	0.5 (≈ 0.442 µM)	4 (≈ 3.54 µM)	0.25 (≈ 0.221 µM)	20.5	318 (≈ 281 µM)	Toxic	Toxic	Toxic
CC(C)CCCCCC(=O)N[C@@H](CCN)C(=O)N[C@H](C(=O)N[C@@H](CCN)C(=O)N[C@H]1CCNC(=O)[C@H]([C@@H](C)O)NC(=O)[C@H](CCN)NC(=O)[C@H](CCN)NC(=O)[C@H](CC(C)C)NC(=O)[C@@H](CC(C)C)NC(=O)[C@H](CCN)NC1=O)[C@@H](C)O ({Octanoyl(7-Me)}-[Dab]T[Dab][Dab][Dab][dL]L[Dab][Dab]T; lactam 4-C)	1 (≈ 0.855 µM)	1 (≈ 0.855 µM)	1 (≈ 0.855 µM)	1 (≈ 0.855 µM)	2 (≈ 1.71 µM)	1 (≈ 0.855 µM)		87 (≈ 74.4 µM)			
CCCCCCC(=O)N[C@@H](CCN)C(=O)N[C@H](C(=O)N[C@@H](CCN)C(=O)N[C@H]1CCNC(=O)[C@H]([C@@H](C)O)NC(=O)[C@H](CCN)NC(=O)[C@H](CCN)NC(=O)[C@H](CC(C)C)NC(=O)[C@@H](Cc2ccccc2)NC(=O)[C@H](CCN)NC1=O)[C@@H](C)O [POLYMYXIN B4] (Heptanoyl-[Dab]T[Dab][Dab][Dab][dF]L[Dab][Dab]T; lactam 4-C)	1 (≈ 0.851 µM)	0.5 (≈ 0.425 µM)	0.5 (≈ 0.425 µM)	0.5 (≈ 0.425 µM)	1 (≈ 0.851 µM)	0.5 (≈ 0.425 µM)		160 (≈ 136 µM)			
CCCCCCCCC(=O)N[C@@H](CCN)C(=O)N[C@H](C(=O)N[C@@H](CCN)C(=O)N[C@H]1CCNC(=O)[C@H]([C@@H](C)O)NC(=O)[C@H](CCN)NC(=O)[C@H](CCN)NC(=O)[C@H](CC(C)C)NC(=O)[C@@H](Cc2ccccc2)NC(=O)[C@H](CCN)NC1=O)[C@@H](C)O [POLYMYXIN B5] (Nonanoyl-[Dab]T[Dab][Dab][Dab][dF]L[Dab][Dab]T; lactam 4-C)	2 (≈ 1.66 µM)	2 (≈ 1.66 µM)	2 (≈ 1.66 µM)	4 (≈ 3.32 µM)	4 (≈ 3.32 µM)	2 (≈ 1.66 µM)		33 (≈ 27.4 µM)			
